The values below come from ChEMBL document CHEMBL4673249, “Anticancer Effects of Honokiol via Mitochondrial Dysfunction Are Strongly Enhanced by the Mitochondria-Targeting Carrier Berberine” (J Med Chem, 2020).

Series [1] relates to HepG2. Description: Induction of morphological changes in human HepG2 cells assessed as effect on size of vacuoles at 3 uM after 24 hrs in presence of z-VAD-fmk by microscopic analysis. It is filed as functional, cell-based. The essentials: (§1)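 HepG2 cells preincubated with or without z-VAD-fmk (20 μM, 2 h), then treated with 3 μM compound. Vacuole number and size judged from optical microscopy images.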

The subject of the next series is HepG2 (Homo sapiens). As to the kind of experiment: Induction of morphological changes in human HepG2 cells assessed as accumulation of cytoplasmic vacuoles at 4 uM after 24 hrs by optical microscopic method.
Series [2] in a line: Drug uptake in human HepG2 cells mitochondria at 5 uM after 12 hrs by HPLC analysis. The format is ADME. As to conditions: hepg2, 12 h. The method in brief:
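HepG2 cells given 5 μM for 12 h, then homogenized in mitochondrial extraction reagent. Spun at 600 g, 4 °C, 10 min; supernatant spun again at 11000 g, 4 °C, 10 min, and the pellet taken as mitochondria. Drug content by HPLC on a C18 column with methanol–0.1% acetic acid (80:20), detection at 265 nm. Run thrice.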

In series [3] the test system is HepG2. Description: Induction of morphological changes in human HepG2 cells assessed as effect on number of vacuoles at 3 uM after 24 hrs in presence of z-VAD-fmk by microscopic analysis. It is filed as functional, cell-based. The method in brief:
as §1

In series [4] the test system is HepG2. Description: Induction of apoptosis in human HepG2 cells assessed as early apoptotic cells at 4 uM after 24 hrs in presence of z-VAD-fmk by annexin V/propidium iodide staining based flow cytometric analysis (reference value: 0.86%). It is filed as functional. (In general: In flow cytometry, cells or beads pass a laser one at a time.)
In series [5] the test system is HepG2. Description: Induction of apoptosis in human HepG2 cells assessed as viable cells at 4 uM after 24 hrs by annexin V/propidium iodide staining based flow cytometric analysis (reference value: 95.3%). As to conditions: read-out: Activity. It is filed as functional.
Series [6] deals with HepG2. As to the kind of experiment: Induction of cell death in human HepG2 cells at 3 uM after 24 hrs in presence of 3-MA by MTT assay. The format is functional, cell-based. The essentials: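 HepG2 cells given 3 μM for 24 h together with CQ (10 μM) or 3-MA (1 mM). Viability measured by MTT with absorbance read at 570 nm.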
For series [7], the system named is HepG2. Description: Induction of apoptosis in human HepG2 cells assessed as necrotic cells at 1 uM after 24 hrs by annexin V/propidium iodide staining based flow cytometric analysis (reference value: 0.11%). The format is functional.
In another series the test system is A2780. Description: Antiproliferative activity against human A2780 cells assessed as reduction in cell viability after 48 hrs by MTT assay. Conditions: A2780, 48 h. The format is functional, cell-based. The essentials: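 Cell lines grown at 37 °C in 5% CO2: A2780, A549, HL7702 and PC3 in RPMI 1640; HT29 in McCoy's 5A; HepG2 and PANC-1 in DMEM; all media with 10% FBS and penicillin/streptomycin. Cells seeded and left overnight, then exposed to compound for 48 h. MTT (5 mg/mL solution) added for 4 h at 37 °C, formazan dissolved in DMSO, absorbance read at 570 nm. IC50 taken from viability; run in triplicate.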
(Tetrazolium assays rely on reduction of a dye to a coloured formazan, in cell work by metabolically active cells.)

The nature of series [8]: Selectivity ratio of IC50 for antiproliferative activity against human L02 cells to IC50 for antiproliferative activity human HepG2 cells. Conditions: L02 cells and HepG2 cells, read-out: Ratio IC50. It is filed as toxicity, cell-based. The essentials:
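MTT assay after 48 h drug exposure. Cells seeded overnight, MTT (5 mg/mL stock) added for 4 h at 37 °C, formazan dissolved in DMSO, absorbance read at 570 nm. IC50 taken from viability, repeated in triplicate, and the IC50 ratio calculated.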

For series [9], the system named is HepG2. Description: Induction of mitochondrial dysfunction in human HepG2 cells assessed as dispersive puncta formation at 2 to 4 uM after 12 hrs by calcein-AM staining based fluorescence microscopic analysis. It is filed as functional, cell-based. As to conditions: dose 2-4 µM. The method in brief: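 HepG2 cells in glass-bottom plates treated for 12 h. Co-loaded with 1.5 μM calcein-AM and 5 mM CoCl2 in DMEM at 37 °C for 20 min; CoCl2 quenches cytosolic calcein. Washed three times with PBS and imaged by fluorescence microscopy through a 525-nm bandpass filter.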

Series [10] can be described thus: Drug localization n human HepG2 cells mitochondria by MitoTracker staining based confocal microscopic analysis. The format is ADME. The essentials: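 HepG2 cells in glass-bottom dishes were exposed to compound, then stained with 150 nM MitoTracker Red CMXRos for 20 min. Compound's own blue fluorescence imaged against the red mitochondrial signal by confocal microscopy.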

In series [11] the test system is HepG2. Description: Induction of morphological changes in human HepG2 cells assessed as accumulation of cytoplasmic vacuoles at 4 uM after 24 hrs by optical microscopic method. It is filed as functional, cell-based. The method in brief:
(§2)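 Cells grown at 37 °C, 5% CO2 in media with 10% FBS and penicillin/streptomycin, then treated with compound. Cytoplasmic vacuoles judged by optical microscopy. Time course at 4 μM, or 10 h exposure across increasing concentrations.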

Series [12] deals with HepG2. As to the kind of experiment: Induction of apoptosis in human HepG2 cells after 24 hrs by annexin V/propidium iodide staining based flow cytometric analysis. As to conditions: dose 1-4 µM. The format is functional, cell-based.
Series [13] concerns HepG2. Description: Induction of cell death in human HepG2 cells assessed as reduction in cell viability after 24 hrs in presence of z-VAD-fmk by MTT assay. It is filed as functional, cell-based. The method in brief: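 HepG2 cells pretreated with 20 μM z-VAD-fmk for 2 h, then exposed to a range of doses. Viability measured by MTT: 4 h at 37 °C, formazan in DMSO, absorbance at 570 nm.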

In a further series the test system is HT-29. Description: Induction of morphological changes in human HT29 cells assessed as accumulation of cytoplasmic vacuoles at 4 uM after 24 hrs by optical microscopic method. The format is functional, cell-based. The essentials: as §2
Series [14] has as its system HepG2. Description: Induction of apoptosis in human HepG2 cells assessed as decrease in pro-caspase 12 protein expression at 1 to 4 uM after 24 hrs by Western blot analysis. It is filed as functional, cell-based. Conditions: dose 1-4 µM. The method in brief: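 HepG2 cells lysed in RIPA on ice for 20 min; protein measured by BCA. Lysates run on 10% SDS-PAGE and transferred to PVDF. Membranes blocked in 5% nonfat milk/TBST for 2 h, incubated with primary antibodies overnight at 4 °C, then HRP secondary antibody; bands detected by ECL.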

In series [15] the test system is HepG2. Description: Induction of apoptosis in human HepG2 cells assessed as accumulation of AIF in cytoplasm at 4 uM after 24 hrs by immunofluorescence assay. The format is functional, cell-based. The method in brief: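 HepG2 cells in glass-bottom dishes given 4 μM for 24 h. Fixed in methanol:acetone (1:1) for 10 min, blocked with 5% BSA for 1 h at room temperature. Anti-AIF antibody applied overnight at 4 °C, then Alexa Fluor 594 secondary; nuclei stained with DAPI. Imaged by confocal microscopy.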

Calls of active or inactive are those of the source. The rule behind the calls is not given here.

Broadly, the IC50 is the concentration that inhibits the measured activity by half.

As for `C=CCc1ccc(O)c(-c2ccc(OCCCCCc3c4[n+](cc5c(OC)c(OC)ccc35)CCc3cc5c(cc3-4)OCO5)c(CC=C)c2)c1.[I-]`, the outcome in the series on HepG2 [1] and with HepG2 [3] was inactive. Moreover, the outcome with HepG2 (Homo sapiens), in the series on HepG2 [6], in the series on HepG2 [9], in the series on HepG2 [11], in the series with HepG2 [13] and in the series on HT-29 was Active. Moreover, the outcome in the series on HepG2 [14] and in the series on HepG2 [15] was Active. Also, the values for the Drug uptake in series [2] and in series [10] were 66.3 µM and “Active”, respectively. In addition, the figures for the Activity with HepG2 [4], in the series with HepG2 [7] and in the series on HepG2 [12] were 6.59%, 0.2% and “Dose-dependent effect”, respectively. Further, the viability at 4 µM in the series on HepG2 [5] amounted to 73.3%. The IC50 in the series with A2780 was 2.22 µM. Also, in series [8], the selectivity ratio was 2.8.
